Bioassay records deposited in PubChem by several laboratories.
GASC-1 inh: human JMJD2C demethylase inhibition; Q9H3R0; GST-JMJD2C(1-420) H3K9me3 demethylation, DELFIA europium; inhibition, % at 2.35 µM; 330,000 compounds, 0.069% hits;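 active means more than half of a compound's replicate wells show inhibition beyond 50%, single wells judged on their own value; inconclusive means some, but no more than half, of replicates pass 50% inhibition; inactive means no replicate passes 50% inhibition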;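 further: signal counts dimethyl H3K9 product captured on neutravidin plate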
Target sequence (Q9H3R0 1-420 limits assumed): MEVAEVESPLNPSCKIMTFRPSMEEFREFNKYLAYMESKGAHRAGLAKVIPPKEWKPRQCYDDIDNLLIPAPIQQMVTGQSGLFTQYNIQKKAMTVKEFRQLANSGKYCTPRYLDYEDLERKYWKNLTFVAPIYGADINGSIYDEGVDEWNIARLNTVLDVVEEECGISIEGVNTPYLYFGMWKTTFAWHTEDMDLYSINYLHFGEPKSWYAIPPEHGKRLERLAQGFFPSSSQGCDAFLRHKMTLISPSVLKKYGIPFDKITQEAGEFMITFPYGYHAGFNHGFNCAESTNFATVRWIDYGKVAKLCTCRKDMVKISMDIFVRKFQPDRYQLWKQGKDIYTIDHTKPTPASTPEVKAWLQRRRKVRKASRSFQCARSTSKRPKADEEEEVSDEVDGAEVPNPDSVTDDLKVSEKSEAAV
Arr AP2 block: blocks beta-arrestin peptide binding to AP2 adaptin | FITC-arrestin peptide / GST-AP2 beads, flow cytometry; AP2 beta2 appendage carries R879A mutation | inhibition, % at 10 µM | 340,000 compounds, 0.31% hits | AID 504490;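 active means inhibition above a set limit, near 3 SD of compounds lacking own fluorescence, cut at about 54% in these data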
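System: GST-AP2 R879A glutathione beads. Medium: PBS with 0.05% Tween 20 and 0.1% BSA. Also added: FITC-arrestin peptide, 50 nM. Incubation: 12 min plus 1 h, RT. Measured by: high-throughput flow cytometry of beads, ex 488, em 535 nm. Evaluation: percent drop in bead-associated FITC signal.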
pCIP destab: lowers stability of the mouse p/CIP coactivator protein | Q05BA5 | F442A p/CIP-EGFP cells, EGFP fluorescence, 16 h | decrease of EGFP signal, % at 10 µM | 290,000 compounds, 0.01% hits | AID 1984;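 active means EGFP signal decrease of at least 30% at 10 µM or well 3 SD below plate mean, unless failing retest; inactive means the rest, including hits failing retest or dose response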
VLA-4 inh: inhibition in a human VLA-4 binding assay; VLA-4 expressing cells, ligand binding flow cytometry; inhibition, % (about 7 µM as worked out from the volumes in the protocol); 330,000 compounds, 0.2% hits; AID 2557; in the data active means inhibition above about 50%
VLA-4 mod pick: confirmation of allosteric modulators of human VLA-4 integrin; shares compounds with VLA-4 inh; U937 cells, HUTS-21 LIBS mAb binding, flow cytometry; LDV ligand present at threefold Kd; inhibition, % at 6.7 µM; 1,300 compounds, 2% hits; AID 2813; in the data active means inhibition above about 40%
Large screens that a line does not name were inactive (follow-up assays come after a bar, where shown). The list is not random: actives were taken first. Their share in the collection is about 0.57%.

CCCCSc1nc2c(c(C(F)(F)F)c1C#N)CCC2	VLA-4 inh 64 | VLA-4 mod pick inactive
CSc1nnc(Cc2cc(=O)[nH]c(=O)[nH]2)n1-c1cccc(C)c1	none
Cn1ncc(Br)c1C(=O)NC1CCCCC1	none
O=C(Nc1ccc(F)cc1F)N1CCCC(c2nc(-c3ccc(F)cc3)no2)C1 (stereo not drawn)	none
Cc1cc(C)n(/C(=C\N(C)C)C(=O)c2ccc(Cl)cc2)n1	none
COc1cc(CNc2ccc(N3CCCC3)cc2)cc(Cl)c1OC	none
CCOC(=O)COc1ccccc1/C=C\[N+](=O)[O-]	VLA-4 inh 50.4 | VLA-4 mod pick 43.4
Cc1nn(-c2cc(N3CCOCC3)ccc2N)c(=O)c2ccccc12	VLA-4 inh 64 | VLA-4 mod pick inactive
COc1ccc(C(=O)N2CCC(C(=O)Nc3ccc(OC)c(OC)c3)CC2)cc1	none | VLA-4 mod pick inactive
Cc1ccc(-c2cc(C(=O)N3CCN(C4CCS(=O)(=O)C4)CC3)c3ccccc3n2)cc1 (stereo not drawn)	none (no result: pCIP destab) | VLA-4 mod pick inactive
CC(C)[C@H](NC(=O)OCc1ccccc1)C(=O)NCc1ccccc1	none | VLA-4 mod pick inactive
COc1ccccc1CC(=O)N1CCN(S(=O)(=O)c2ccccc2)CC1	none
Fc1ccccc1N1CCN(C(c2ccncc2)c2nnnn2C2CCCC2)CC1 (stereo not drawn)	none
COC(=O)c1ccc(CSc2ccc3nnc(-c4ccccn4)n3n2)o1	VLA-4 inh 54 | VLA-4 mod pick inactive
O=C(Nc1ccccc1N1CCCCC1)c1cc(S(=O)(=O)N2CCOCC2)ccc1Cl	none (no result: pCIP destab)
O=C(Nc1ccc(CN2CCCCC2)cc1)Nc1ccccc1Cl	none
O=C(COC(=O)c1ccc(S(=O)(=O)N2CCOCC2)cc1)Nc1ccccc1F	none (no result: pCIP destab)
Cc1ccc(-c2nnc3cccc(Cl)n23)cc1	none
CCCCNC(=O)/C(C#N)=C/c1ccc(C(=O)OC)cc1	none | VLA-4 mod pick inactive
CN(C)S(=O)(=O)c1cccc(NC(=O)c2cc(-c3cccs3)nn2-c2ccccc2)c1	none | VLA-4 mod pick inactive
CCN(CC(=O)NCc1cccs1)C(=O)c1ccc(-c2cccc(C(F)(F)F)c2)o1	VLA-4 inh 53.3 (no result: pCIP destab) | VLA-4 mod pick inactive
CC[C@@H]1C=C(C(=O)O)[C@H](c2ccc(F)cc2)N1S(=O)(=O)c1ccc(C)cc1	none (no result: pCIP destab)
C/C(=N/NC(=O)c1ccccn1)c1ccc(O)cc1	none
CCc1cc(C(=O)NNC(=S)Nc2cc(C)ccc2C)cs1	none
CC(c1ccccc1)N1C(=O)C2C3C=CC(C4CC34)C2C1=O (stereo not drawn)	none
CCC(C)C(NC(=O)C(N)CC(C)C)C(=O)NC(CCC(=O)OCc1ccccc1)C(N)=O (stereo not drawn)	VLA-4 inh 54 | VLA-4 mod pick inactive
C=CCNC(=O)c1ccccc1NC(=O)COc1ccc(OC)cc1	none | VLA-4 mod pick inactive
O=C(COC(=O)c1ccc2c(c1)OCO2)NCc1ccc2c(c1)OCO2	none
CC1(C(=O)O)CCC(C(=O)Nc2ccc(OC(F)(F)Cl)cc2)C1(C)C (stereo not drawn)	none
O=C(O)c1ccc(NC2OC[C@@H](O)[C@H](O)[C@H]2O)cc1 (stereo partly drawn)	VLA-4 inh 59 (no result: pCIP destab) | VLA-4 mod pick inactive
CC(OC(=O)C(C)N1C(=O)C2C3C=CC(C4CC34)C2C1=O)C(=O)c1ccccc1 (stereo not drawn)	VLA-4 inh 58 | VLA-4 mod pick inactive
c1ccc2c(c1)nnn1c3ccccc3nc21	none (no result: Arr AP2 block)
CC(C)[C@H](NC(=O)NCCc1ccccc1)C(=O)O	none
COCCNc1cc(N)c([N+](=O)[O-])cc1[N+](=O)[O-]	none
COc1cc(/C=C2/S/C(=N/S(=O)(=O)c3ccccc3)NC2=O)c([N+](=O)[O-])cc1OC	VLA-4 inh 52 | VLA-4 mod pick inactive
Cc1ccc(S(=O)(=O)N2[C@@H](c3ccc4c(c3)OCO4)C(C(=O)O)=C[C@H]2CC2CCCC2)cc1	none (no result: GASC-1 inh, pCIP destab) | VLA-4 mod pick inactive
O=C(Cc1cccc(F)c1)Nc1ccc2c(c1)CCC2	none
COc1ccccc1-c1nnc(SCC(=O)NC2CCS(=O)(=O)C2)n1CCc1ccccc1 (stereo not drawn)	none
COC(=O)[C@]1(Cc2ccccc2)N[C@H](CN(C)C(=O)NC(C)C)[C@@H]2C(=O)N(Cc3ccccc3)C(=O)[C@@H]21	none (no result: pCIP destab)
COc1ccccc1CC(=O)NNC(=O)CN(C)S(=O)(=O)c1ccc(Cl)cc1	none (no result: pCIP destab)
CC(C)C[C@H]1CNC(=S)N1CC1CCN(CCCC2CCCCC2)CC1	none (no result: GASC-1 inh, pCIP destab, VLA-4 inh)
COC(=O)c1ccsc1NC(=O)CN1C(=O)CCC1=O	VLA-4 inh 52 | VLA-4 mod pick inactive
CO/N=C(\C(=O)N[C@@H]1C(=O)N2C(C(=O)O)=C(COC(N)=O)CS[C@H]12)c1ccco1	none
COc1ccc(S(=O)(=O)Nc2c(F)cccc2F)cc1	none | VLA-4 mod pick inactive
Cc1cc(NC(=O)Cn2c(=O)oc3ccccc32)no1	none (no result: pCIP destab) | VLA-4 mod pick inactive
O=C(COC(=O)c1c(F)cccc1Cl)NCC1CCCCC1	none (no result: pCIP destab) | VLA-4 mod pick inactive
COc1ccccc1CC(=O)N1CCN(S(=O)(=O)c2ccccc2F)CC1	VLA-4 inh 52 (no result: pCIP destab) | VLA-4 mod pick inactive
CC(=O)Nc1ccc(/C=C(\C#N)C(N)=O)cc1	none | VLA-4 mod pick inactive
O=C(O)c1cc(-c2ccc(Cl)cc2)n(-c2ccc(Cl)cc2)n1	none
Cc1ccc(NC(=O)CN2C(=O)S/C(=C\c3ccc(-c4cccc(C(=O)O)c4C)o3)C2=O)cc1C	none (no result: GASC-1 inh, VLA-4 inh)
COc1ccccc1CNC(=O)C(C)NS(=O)(=O)c1ccccc1 (stereo not drawn)	none | VLA-4 mod pick inactive
CC(=O)NC(CCCCNC(=S)NC1CCCCC1)C(=O)O (stereo not drawn)	none
CCN(CC)c1ccc(S(=O)(=O)N2CCOCC2)cc1NC(=O)CN1CCc2ccccc2C1	none
O=C(Nc1cc(S(=O)(=O)N2CCOCC2)ccc1N1CCOCC1)c1ccccc1F	none (no result: pCIP destab)
CCC(=O)Nc1ccc(NC(=S)Nc2ccccc2)cc1	none
CCOC(=O)C1(Cc2ccc(Cl)cc2)CCN(Cc2cnc(N)nc2)CC1	none
CC1CCC(NC(=S)NCCN(C)C)CC1 (stereo not drawn)	none
O=c1oc(-c2ccccc2)nc2sc3c(c12)CCC3	none
Cc1cc2cc(CNC(=S)Nc3ccc(OC(F)F)cc3)ccc2[nH]1	none
CC1Oc2ccccc2N(CC(=O)N2CCCc3ccccc32)C1=O (stereo not drawn)	none
